This is an account of results in ChEMBL document CHEMBL1153722, “Design, synthesis, and characterization of peptide-based rab geranylgeranyl transferase inhibitors” (J Med Chem, 2009).

The nature of data set [1]: Displacement of Mant-FPP from rat recombinant Rab geranylgeranyltransferase by co-titration based fluorescence assay. Put shortly:
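RabGGTase was titrated into 300 nM Mant-FPP at several fixed inhibitor concentrations. Apparent Kd of Mant-FPP was obtained at each inhibitor level by quadratic fitting. Linear versus hyperbolic dependence of apparent Kd on inhibitor concentration was taken as competitive versus partially competitive binding.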

The subject of data set [2] is COS-7 (Chlorocebus aethiops). The experiment in a line: Inhibition of recombinant Rab geranylgeranyltransferase expressed in COS-7 cells assessed as inhibition of geranylgeranylation of EYFP-Rab7 protein at 10 to 100 uM by Western blot relative to compactin.
Data set [3] deals with COS-7 (Chlorocebus aethiops). Kind of data set: Inhibition of recombinant Rab geranylgeranyltransferase expressed in COS-7 cells assessed as inhibition of geranylgeranylation of EYFP-Rab7 protein by Western blot. On the set-up: concentration or dose not given beside the values. As to conditions: dose or concentration not given here.
A short description of data set [4]: Inhibition of rat recombinant Rab geranylgeranyltransferase by SDS-PAGE end point assay. Put shortly:
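End-point transfer of fluorescent prenyl analogues (NBD-GPP or NBD-FPP) to protein substrates was run for 10 min at varied inhibitor concentrations. Substrates were GST-KiRas for FTase, GST-RhoA for GGTase-I and Rab7 for RabGGTase. Reactions were quenched with SDS sample buffer and run on SDS-PAGE. Fluorescent bands were quantified by densitometry.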

Data set [5] concerns the target geranylgeranyltransferase type-I (Rattus norvegicus). The experiment in a line: Inhibition of rat recombinant GGTase-1 by SDS-PAGE end point assay.
The species named for data set [6] is Rattus norvegicus. The experiment in a line: Displacement of NBD-FPP from rat recombinant Rab geranylgeranyltransferase by fluorescence titration. The method, boiled down:
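Displacement titration: 400 nM NBD-FPP was pre-equilibrated with 550 nM RabGGTase. Inhibitor was added stepwise in 1 or 5 μM increments while NBD fluorescence was monitored. The end point was controlled by a final addition of GGPP to 4 μM.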

The nature of data set [7]: Inhibition of rat recombinant Rab geranylgeranyltransferase iin presence of canine Rab7 and rat REP1 by NBD-FPP based continuous fluorimetric assay. The method, boiled down: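 Continuous fluorometric assay in 96/384-well format: 3 μM Rab7, 3 μM REP1, 9 μM NBD-FPP and 400 nM RabGGTase, with or without inhibitor. IC50 was calculated from three independent measurements.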

Data set [8] deals with COS-7 (Chlorocebus aethiops). The experiment in a line: Cytotoxicity in monkey COS-7 cells at 100 uM. Particulars: COS-7, 100 µM.
The target in data set [9] is protein farnesyltransferase (Rattus norvegicus). The experiment in a line: Inhibition of rat recombinant FTase by SDS-PAGE end point assay.
The species named for data set [10] is Rattus norvegicus. The experiment in a line: Inhibition of rat recombinant Rab geranylgeranyltransferase at 100 uM in presence of canine Rab7 and rat REP1 NBD-FPP based continuous fluorimetric assay. The method, boiled down:
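Continuous fluorometric assay in 96/384-well format: 3 μM Rab7, 3 μM REP1, 9 μM NBD-FPP and 400 nM RabGGTase, with or without inhibitor. […] IC50 was calculated from three independent measurements.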

Active and inactive are the calls of the source. The rule behind the calls is not given here. Square brackets hold non-standard residues; d marks the D form. Peptide text beside a SMILES is read from it. * marks the point of attachment. NMeF = CN[C@@H](Cc1ccccc1)C(=O)O; Cbz = O=C(OCc1ccccc1)*; NHOH = ON* Some results are limits rather than exact numbers.

Regarding `CCCCCCCCCCC(=O)N[C@@H](Cc1c[nH]cn1)C(=O)N[C@@H](Cc1ccccc1)C(=O)N[C@@H](Cc1ccc(O)cc1)C(=O)N(C)CCc1ccccn1`, in [1], the Ki amounted to 5.4 µM. Also, the Activity entry in [2] was “Dose-dependent effect”. The inhibition in data set [3] was determined as 70%. Moreover, the IC50 in [4] was 2.8 µM.
Turning to `O=C(CNC(=O)[C@H](Cc1c[nH]cn1)NC(=O)c1coc(-c2ccccc2)n1)N[C@@H](Cc1cn(C(c2ccccc2)(c2ccccc2)c2ccccc2)cn1)C(=O)O`, the IC50 in data set [5] came out at 6.9 µM; in data set [7], 8.1 µM; in data set [9] it was 13 µM; in data set [4], 14 µM. Also, the result in [6] was Active. In data set [1], the Ki came to 5.3 µM. Further, the Activity entry in [2] is “Dose-dependent effect”; in data set [8] it was “Non-toxic”. Further, the inhibition in data set [3] came to 70%.
With `CCCCCCCC(=O)N[C@@H](Cc1c[nH]cn1)C(=O)N[C@@H](Cc1ccccc1)C(=O)N[C@@H](Cc1ccc(O)cc1)CN(C)CCc1ccccn1`, the IC50 was determined as 97 µM in data set [5], 2.8 µM in data set [7], 98 µM in [9] and 8.8 µM in data set [4].
Regarding `O=C(CNC(=O)[C@H](Cc1cn(C(c2ccccc2)(c2ccccc2)c2ccccc2)cn1)NC(=O)c1coc(-c2ccccc2)n1)N[C@@H](Cc1c[nH]cn1)C(=O)O`, the IC50 is 2.6 µM in [5], 38 µM in data set [7], 14 µM in data set [9] and 41 µM in data set [4]. The inhibition in [10] was 86%.
As for `CN(C(=O)[C@H](Cc1cnc[nH]1)NC(=O)OCc1ccccc1)[C@@H](Cc1ccccc1)C(=O)N[C@@H](Cc1c[nH]c2ccccc12)C(=O)NO` (Cbz-His-[NMeF]-Trp-{NHOH}), the Activity entry in [2] is “Dose-dependent effect”. The inhibition in [3] turned out to be 70%.
On to `O=C(CNC(=O)c1coc(-c2ccccc2)n1)N[C@@H](Cc1ccccc1)C(=O)N[C@@H](Cc1cn(C(c2ccccc2)(c2ccccc2)c2ccccc2)cn1)C(=O)O`, for which the IC50 in [5] is 5.6 µM; in [7], 25 µM; in data set [9] it was 3.4 µM; in data set [4], 31 µM.
`CN(C(=O)[C@@H](Cc1c[nH]cn1)NC(=O)OCc1ccccc1)[C@@H](Cc1ccccc1)C(=O)N[C@@H](Cc1ccc(O)cc1)C(=O)O`: the result in [6] was Active. The Ki in data set [1] came to 4.5 µM. For the same compound, in data set [7], the 50% inhibitory concentration (IC50) was found to be 22.7 µM.
As for `CN(C(=O)[C@H](Cc1cnc[nH]1)NC(=O)OCc1ccccc1)[C@@H](Cc1ccccc1)C(=O)N[C@@H](Cc1ccc(O)cc1)C(=O)NO`, the outcome in data set [6] was Active. Also, the Ki in data set [1] turned out to be 14.5 µM. The Activity result in data set [2] is “Dose-dependent effect”. Also, in [3], the inhibition turned out to be 70%.
`CCCCCCCCCCCOc1ccc(C(=O)N[C@@H](Cc2c[nH]cn2)C(=O)N[C@@H](Cc2ccc(O)cc2)C(=O)N[C@@H](Cc2ccccc2)C(=O)NCCCn2ccnc2)cc1`: in data set [7], the IC50 stood at 12.3 µM. Further, the inhibition in data set [10] turned out to be 7%.
Consider `CCCCCCCCCCC(=O)N[C@@H](Cc1ccc(O)cc1)C(=O)N[C@@H](Cc1c[nH]cn1)C(=O)N[C@@H](Cc1ccc(O)cc1)C(=O)N(C)CCc1ccccn1`, for which the IC50 is over 100 µM in data set [5], 6.3 µM in data set [7], over 100 µM in data set [9] and 4.3 µM in data set [4]. The result in data set [6] was Active. Also, the Ki in data set [1] was found to be 2.8 µM. For the same compound, the results for the Activity result in data set [2] and in data set [8] were “Dose-dependent effect” and “Non-toxic”, respectively. For the same compound, the inhibition in [3] came to 70%.
On to `CCCCCCCCCCC(=O)N[C@@H](Cc1cnc[nH]1)C(=O)N[C@@H](Cc1c[nH]cn1)C(=O)N[C@@H](Cc1ccc(O)cc1)C(=O)N(C)CCc1ccccn1`, for which the Activity entry in data set [6] and in data set [2] was “Dose-dependent effect” each time. In addition, in [1], the Ki is 1.1 µM. Also, the inhibition in data set [3] worked out at 70%. For the same compound, the IC50 in data set [4] was determined as 10 µM.
In the case of `CCCCCCCCCCC(=O)N[C@@H](Cc1c[nH]cn1)C(=O)N[C@@H](Cc1c[nH]cn1)C(=O)N[C@@H](Cc1ccc(O)cc1)C(=O)NCCc1ccccn1`, the IC50 in data set [7] is over 100 µM. Moreover, in data set [10], the inhibition was found to be 80%.
As to `CCCCCc1ccc(CCC(=O)N[C@H](Cc2ccc(O)cc2)C(=O)N[C@@H](Cc2ccc(O)cc2)C(=O)N[C@@H](Cc2ccccc2)C(=O)O)cc1`, in [7], the IC50 is 11 µM.
The same measure, in the same setting: under `CC(C)(C)OC(=O)n1cnc(C[C@H](NC(=O)[C@H](Cc2ccccc2)NC(=O)CNC(=O)c2coc(-c3ccccc3)n2)C(=O)O)c1` stands over 50 µM; under `O=C(CNC(=O)c1coc(-c2ccccc2)n1)N[C@@H](Cc1ccccc1)C(=O)N[C@@H](Cc1cn(Cc2ccccc2)cn1)C(=O)O`, over 50 µM.
Regarding `CCCCCCCCCCC(=O)N[C@@H](Cc1c[nH]cn1)C(=O)N[C@@H](Cc1c[nH]cn1)C(=O)N[C@@H](Cc1ccc(O)cc1)C(=O)NCCCCN`, the IC50 in [7] amounted to 5.2 µM.
The same measure, in the same setting: under `Cc1nc(C(=O)NCC(=O)N[C@@H](Cc2ccccc2)C(=O)N[C@@H](Cc2c[nH]cn2)C(=O)O)c(C)o1` stands over 50 µM; under `CCCCCc1ccc(CCC(=O)N[C@H](Cc2ccc(O)cc2)C(=O)N[C@@H](Cc2ccc(O)cc2)C(=O)N[C@@H](C[Si]2(C)CCCCC2)C(=O)O)cc1`, 19.1 µM; under `O=C(CNC(=O)[C@H](Cc1c[nH]cn1)NC(=O)c1coc(-c2ccccc2)n1)N[C@@H](Cc1ccccc1)C(=O)O`, over 50 µM.
Still for that read-out and setting: then `O=C(CNC(=O)c1csc(-c2cccnc2)n1)N[C@@H](Cc1ccccc1)C(=O)N[C@@H](Cc1c[nH]cn1)C(=O)O`, with over 50 µM; and `CCCCCCCCCCCOc1ccc(C(=O)N[C@@H](Cc2c[nH]cn2)C(=O)N[C@@H](Cc2c[nH]cn2)C(=O)N[C@@H](Cc2c[nH]cn2)C(=O)NCCCCN)cc1`, with 24 µM.
The same measure, in the same setting: under `O=C(CNC(=O)[C@H](Cc1cn(C(c2ccccc2)(c2ccccc2)c2ccccc2)cn1)NC(=O)c1coc(-c2ccccc2)n1)N[C@@H](Cc1ccccc1)C(=O)O` stands 30 µM.
Regarding `O=C(O)C(O)(Cc1cccnc1)P(=O)(O)O` (stereo not given), the Activity entry in data set [2] is “Dose-dependent effect”. Also, the inhibition in data set [3] amounted to 70%.
